What was measured:
[1] = system: Acinetobacter baumannii; assay: Toxicity in Acinetobacter baumannii 4106 after 18 hrs by broth microdilution assay; format: organism-based; details: in vitro
How it was run: (§1)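 Single-agent MIC per CLSI broth microdilution. Cells from a 4–6 h culture in cation-adjusted Mueller-Hinton broth adjusted to 5 ×10^5 CFU/mL. Compound (DMSO stock) added to 200 μM top concentration and twofold serially diluted six times, with an untreated control row. Plates sealed and incubated stationary at 37°C for 18 h before MIC read.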

[2] = system: Klebsiella pneumoniae; assay: Toxicity in Klebsiella pneumoniae B9 after 18 hrs by broth microdilution assay; format: organism-based; how it was run: as §1
[3] = system: Escherichia coli; assay: Potentiation of colistin-induced antimicrobial activity against colistin-resistant Escherichia coli ATCC 25922 expressing mcr1 gene assessed as fold reduction in colistin MIC at 60 uM after 18 hrs by broth microdilution assay; format: functional
How it was run: (§2)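 Checkerboard-style resensitization following adapted CLSI broth microdilution. Bacteria were grown 4–6 h in CAMHB and subcultured to 5×10^5 CFU/mL. Adjuvant was added from DMSO stock and held constant while colistin was serially diluted in the dosed subculture. Plates were incubated stationary at 37°C for 18 h, then MICs were read. Fold reduction was taken relative to the colistin MIC without adjuvant.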

[4] = system: Klebsiella pneumoniae; assay: Potentiation of colistin-induced antimicrobial activity against colistin-resistant Klebsiella pneumoniae B9 assessed as fold reduction in colistin MIC at 60 uM after 18 hrs by broth microdilution assay; format: functional; how it was run: as §2
[5] = system: Escherichia coli; assay: Toxicity in Escherichia coli ATCC 25922 after 18 hrs by broth microdilution assay; format: organism-based; details: in vitro; how it was run: as §1
[6] = system: Acinetobacter baumannii; assay: Toxicity in Acinetobacter baumannii ATCC 17978 expressing mcr1 gene after 18 hrs by broth microdilution assay; format: organism-based; how it was run: as §1
[7] = system: Acinetobacter baumannii; assay: Potentiation of colistin-induced antimicrobial activity against colistin-resistant Acinetobacter baumannii 4106 assessed as fold reduction in colistin MIC at 60 uM after 18 hrs by broth microdilution assay; format: functional; how it was run: as §2
[8] = system: Acinetobacter baumannii; assay: Potentiation of colistin-induced antimicrobial activity against colistin-resistant Acinetobacter baumannii ATCC 17978 expressing mcr1 gene assessed as fold reduction in colistin MIC at 60 uM after 18 hrs by broth microdilution assay; format: functional; how it was run: as §2

| Compound | MIC [1] [µM] | MIC [2] [µM] | fold change (FC) [3] | fold change (FC) [4] | MIC [5] [µM] | MIC [6] [µM] | fold change (FC) [7] | fold change (FC) [8] |
| --- | --- | --- | --- | --- | --- | --- | --- | --- |
| O=C(NCCc1ccccn1)c1cc(Br)c(Br)[nH]1 | > 200 | > 200 | 0 | 2 | > 200 | > 200 | 0 | 0 |
| O=C(NCCc1c[nH]c2ccccc12)c1cccs1 |  |  | 0 | 0 |  |  | 8 | 0 |
| O=C(NCCc1c[nH]c2ccccc12)c1cc(Br)c[nH]1 |  |  | 2 | 128 |  |  | 64 | 16 |
| O=C(NCCc1c[nH]c2ccccc12)c1cc(Cl)c[nH]1 |  |  | 2 | 8 |  |  | 16 | 2 |
| O=C(NCCc1c[nH]c2ccccc12)c1ccc(Br)c(Br)n1 |  |  | 0 | 128 |  |  | 8 | 0 |
| O=C(NCCc1c[nH]c2ccccc12)c1ccccn1 |  |  | 0 | 0 |  |  | 8 | 0 |
| O=C(NCCc1c[nH]c2ccc(O)cc12)c1cc(Br)c(Br)[nH]1 | > 200 | > 200 | 4 | 8 | > 200 | > 200 | 4 | 4 |
| Cn1cc(CCNC(=O)c2cc(Br)c(Br)[nH]2)c2ccccc21 | > 200 | > 200 | 0 | 0 | > 200 | > 200 | 4 | 0 |
| O=C(NCc1c[nH]c2ccccc12)c1cc(I)c(I)[nH]1 |  |  | 0 | 0 |  |  | 0 | 0 |
| O=C(NCc1ccccc1)c1cc(Br)c(Br)[nH]1 | > 200 | > 200 | 0 | 2 | > 200 | > 200 | 2 | 0 |
| O=C(NCCc1c[nH]c2ccccc12)c1cc(Br)c(Br)n1Cc1ccccc1 |  |  | 0 | 16 |  |  | 8 | 2 |
| O=C(NCCc1c[nH]c2ccccc12)c1cc(Br)c(Br)s1 |  |  | 2 | 512 |  |  | 32 | 16 |
| O=C(NCCc1cn(Cc2ccccc2)c2ccccc12)c1cc(Br)c(Br)[nH]1 | > 200 | > 200 | 0 | 0 | > 200 | > 200 | 0 | 0 |
| CCCCn1c(C(=O)NCCc2c[nH]c3ccccc23)cc(Br)c1Br |  |  | 0 | 16 |  |  | 16 | 2 |
| O=C(NCc1c[nH]c2ccccc12)c1cccc(Br)n1 |  |  | 0 | 32 |  |  | 32 | 0 |
| O=C(NCCc1c[nH]c2ccccc12)c1cncc(Br)c1 |  |  | 0 | 8 |  |  | 4 | 0 |
| O=C(NCCc1c[nH]c2ccccc12)c1ccc(Br)o1 |  |  | 0 | 64 |  |  | 16 | 2 |
| O=C(NCCc1c[nH]c2ccccc12)c1cc(Cl)c(Cl)[nH]1 |  |  | 8 | 1024 |  |  | 256 | 32 |
| O=C(NC1Cc2ccccc2C1)c1cc(Br)c(Br)[nH]1 | > 200 | > 200 | 0 | 0 | > 200 | > 200 | 8 | 0 |
| Cn1cc(Br)cc1C(=O)NCCc1c[nH]c2ccccc12 |  |  | 2 | 4 |  |  | 32 | 4 |
| O=C(NCCc1c[nH]c2ccccc12)c1cc(Br)c(Br)o1 |  |  | 2 | 512 |  |  | 64 | 16 |
| O=C(NCCc1c[nH]c2ccccc12)c1ccc[nH]1 |  |  | 0 | 0 |  |  | 2 | 2 |
| O=C(NCCc1c[nH]c2ccccc12)c1sccc1Br |  |  | 2 | 128 |  |  | 64 | 4 |
| O=C(NCCc1c[nH]cn1)c1cc(Br)c(Br)[nH]1 | > 200 | > 200 | 0 | 0 | > 200 | > 200 | 8 | 0 |
| COc1ccc2[nH]cc(CCNC(=O)c3cc(Br)c(Br)[nH]3)c2c1 | > 200 | > 200 | 2 | 128 | > 200 | > 200 | 128 | 8 |
| O=C(NCCc1csc2ccccc12)c1cc(Br)c(Br)[nH]1 | > 200 | > 200 | 4 | 16 | > 200 | > 200 | 32 | 8 |
| Cn1cccc1C(=O)NCCc1c[nH]c2ccccc12 |  |  | 0 | 0 |  |  | 2 | 0 |
| Cn1c(C(=O)NCCc2c[nH]c3ccccc23)cc(Br)c1Br |  |  | 2 | 256 |  |  | 32 | 16 |

Reference: ChEMBL document CHEMBL4392827, “Tryptamine derivatives disarm colistin resistance in polymyxin-resistant gram-negative bacteria” (Bioorg Med Chem, 2019)
